Assay [1] addresses T1, Aldo-keto reductase family 1 member C3 (Homo sapiens) (UniProt P42330).
T1 sequence (whole entry): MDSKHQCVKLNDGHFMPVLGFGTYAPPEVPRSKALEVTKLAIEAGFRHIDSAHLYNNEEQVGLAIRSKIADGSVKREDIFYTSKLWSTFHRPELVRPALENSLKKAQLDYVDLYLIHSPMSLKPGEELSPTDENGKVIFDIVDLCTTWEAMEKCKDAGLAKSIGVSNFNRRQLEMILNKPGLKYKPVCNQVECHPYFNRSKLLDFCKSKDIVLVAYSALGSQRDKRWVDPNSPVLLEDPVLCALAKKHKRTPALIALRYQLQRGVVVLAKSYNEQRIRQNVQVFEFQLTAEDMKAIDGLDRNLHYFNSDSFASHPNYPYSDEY
Description: Inhibition of AKR1C3 in human HL60 cells assessed as potentiation of etoposide-induced cytotoxicity by measuring reduction in cell viability at 0.1 uM coincubated with etoposide at 0.5 uM after 72 hrs by MTS assay (reference value: 20%). The format is cell-based. Put shortly: (§1)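 HL-60 or KG1a cells were coincubated with inhibitor and etoposide for 72 h, then cell viability was read. Values are mean ± SD (n = 6). Treatments were compared with control by two-tailed t test.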
On the technique in general: Tetrazolium assays rely on reduction of a dye to a coloured formazan, in cell work by metabolically active cells.

For assay [2], the system named is HL-60. Description: Cytotoxicity against human HL60 cells assessed as reduction in cell viability at 50 uM at 72 hrs by MTS assay. The format is functional, cell-based. Put shortly: (§2)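 HL-60 human acute promyelocytic leukemia cells exposed to AKR1C3 inhibitor alone, with no chemotherapeutic, over a range up to 100 μM. Lower working range was 0.1–1 μM. Read-out was cell viability relative to untreated control.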

Assay [3] addresses T1, Aldo-keto reductase family 1 member C3 (Homo sapiens). Description: Inhibition of AKR1C3 in human KG1a cells assessed as potentiation of etoposide-induced cytotoxicity by measuring reduction in cell viability at 0.1 uM coincubated with etoposide at 1 uM after 72 hrs by MTS assay. In kind it is cell-based. Put shortly:
as §1

Assay [4] has the same target. Nature of the assay: Inhibition of AKR1C3 in human HL60 cells assessed as potentiation of etoposide-induced cytotoxicity by measuring reduction in cell viability pre-treated with 0.1 to 1 uM compound for 24 hrs followed by 1 uM etoposide exposure for additional 72 hrs by MTS assay. The format is cell-based.
Assay [5] has the same target. Description: Inhibition of AKR1C3 in human HL60 cells assessed as potentiation of etoposide-induced cytotoxicity by measuring reduction in cell viability at 0.1 uM coincubated with etoposide at 1 uM after 72 hrs by MTS assay (reference value: 40%). The format is cell-based. The essentials:
as §1

The subject of assay [6] is HL-60. Description: Cytotoxicity against human HL60 cells assessed as reduction in cell viability at 0.1 to 1 uM at 72 hrs by MTS assay. In kind it is functional. Put shortly:
as §2

The test system of assay [7] is HL-60. Description: Downregulation of AKR1C3 expression in human HL60 cells at 1 to 10 uM after 72 hrs by Western blot analysis. In kind it is functional, cell-based. The essentials: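 KG1a and HL-60 cells were incubated with inhibitor at 1, 5 and 10 μM. AKR1C3 expression levels were determined after 48 h and 72 h incubation.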
In assay [8] the test system is KG-1a. Description: Cytotoxicity against human KG1a cells expressing AKR1C3 assessed as reduction in cell viability at 1 uM at 72 hrs by MTS assay. In kind it is functional.
Assay [9] concerns KG-1a. Description: Cytotoxicity against human KG1a cells expressing AKR1C3 assessed as reduction in cell viability at >25 uM at 72 hrs by MTS assay. In kind it is functional, cell-based.
The test system of assay [10] is HL-60. Nature of the assay: Cytotoxicity against human HL60 cells assessed as reduction in cell viability up to 100 uM at 72 hrs by MTS assay. The format is functional, cell-based. The essentials:
as §2

Assay [11] deals with T2, Aldo-keto reductase family 1 member C3 (Homo sapiens, UniProt P42330). Description: Inhibition of N-terminal His6-tagged human recombinant AKR1C3 in presence of NADPH by fluorescence assay.
Assay [12] deals with T2, Aldo-keto reductase family 1 member C3. Description: Inhibition of recombinant N-terminal His-tagged AKR1C3 (unknown origin) assessed as rate of change of pyridine nucleotide absorbance in presence of NADPH.
The target in assay [13] is Aldo-keto reductase family 1 member C2 (Homo sapiens, UniProt P52895). Nature of the assay: Inhibition of recombinant AKR1C2 (unknown origin) assessed as reduction in S-tetralol catalyzed oxidation in presence of NADPH by fluorescence assay.
Chain of Aldo-keto reductase family 1 member C2 (P52895 whole entry): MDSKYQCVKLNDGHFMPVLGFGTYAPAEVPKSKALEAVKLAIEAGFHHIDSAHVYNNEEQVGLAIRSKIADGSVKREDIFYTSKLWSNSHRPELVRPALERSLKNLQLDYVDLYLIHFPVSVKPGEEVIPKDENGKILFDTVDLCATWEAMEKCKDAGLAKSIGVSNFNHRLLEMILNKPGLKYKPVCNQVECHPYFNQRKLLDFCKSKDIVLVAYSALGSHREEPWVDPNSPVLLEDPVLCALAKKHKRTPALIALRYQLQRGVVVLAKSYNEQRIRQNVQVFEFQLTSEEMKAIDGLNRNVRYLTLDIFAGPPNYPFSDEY
For a further assay, the species on record is Homo sapiens. Description: Selectivity ratio of IC50 for recombinant AKR1C2 (unknown origin) to IC50 for recombinant AKR1C3 (unknown origin).

The text below walks through data of ChEMBL document CHEMBL4428081, “Selective AKR1C3 Inhibitors Potentiate Chemotherapeutic Activity in Multiple Acute Myeloid Leukemia (AML) Cell Lines” (ACS Med Chem Lett, 2016).

Each structure is given as a SMILES string. Calls of active or inactive are those of the source. No cut-off for these calls is given here.

In general, IC50 refers to the point on the concentration scale where inhibition reaches its midpoint.

Regarding `CC(C)=CCc1ccc(/C=C/C(=O)O)cc1NC(=O)CCc1ccccc1`, the Activity is 45% in assay [1]; 40% in assay [3]; 80 to 95% in assay [4]; 52% in assay [5]; 8% with HL-60 [6]; 20% with KG-1a [8]. Further, the outcome with HL-60 [2] and with HL-60 [7] was Active.

Take `CC(C)=CCc1ccc(/C=C/C(=O)O)cc1OC(=O)CCc1ccccc1`: the result in the assay with KG-1a [9] was Active. Besides, the figures for the Activity in assay [3], in [4] and in [5] were 54%, 80 to 95% and 80%, respectively. The outcome with HL-60 [10] was inactive.

Take `C[C@@H]1C(O)=C(C(N)=O)C(=O)[C@@]2(O)C(O)=C3C(=O)c4c(O)cccc4[C@@](C)(O)[C@H]3C[C@@H]12`: the concentration for half-maximal inhibition (IC50) in assay [11] was 501 nM.

As to `CC(=O)O[C@]1(C(C)=O)CC[C@H]2[C@@H]3C[C@H](C)C4=CC(=O)CC[C@]4(C)[C@H]3CC[C@@]21C` [MEDROXYPROGESTERONE ACETATE], the half-maximal inhibitory concentration (IC50) is 2510 nM in [12] and 3.98 µM in assay [13]. Besides, the Ratio IC50 in the assay filed under Homo sapiens amounted to 0.66.

For `CC(C)=CCc1cc(/C=C/C(=O)O)ccc1NC(=O)CCc1ccccc1`, the Activity was 25% in [1], 42% in [3], 80 to 95% in assay [4] and 57% in [5]. Also, in the assay with KG-1a [9], the outcome was Active. Moreover, the result in the assay with HL-60 [10] was inactive.
